Results published in PubChem BioAssay.
Activity calls are given as the source filed them.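 How the source made its calls, unless noted: active means fluorescence slope higher than the sample average by over 3 SD (cut at about -0.22 in these data, passing the limit was not always enough); inactive means the rest.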

Experiments:
[1] = inhibitors of TNFa-induced NFkB p65 translocation, primary screen, imaging, HUVEC, MLSMR starter and 10KST1 sets (AID 438;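 active means inhibition above 20% together with a positive visual image hit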;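 further: compound added about 3h40 before a 20 min TNFalpha stimulation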;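 on inhibition: signal is the nuclear over cytoplasmic p65 intensity ratio per well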); conditions: HUVEC TNFa-induced p65 nuclear translocation; cell count: measured here: nuclei count (cytotoxicity indicator), at 2.08 µM; inhibition: at 2 µM, stronger effect = higher value, 0% TNFa-plus-vehicle, 100% no-TNFa wells
[2] = inhibitors of mutant huntingtin aggregation, primary screen, imaging, exon1htt(103Q)mCFP cells, high-content imaging (AID 483;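 active means visual image review flags a hit and inhibition of aggregation exceeds 20%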;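 further: compound exposure lasted 3 days before fixation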;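 on nuclei count: percent of the per-plate median nuclei count of sample wells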); conditions: exon1htt(103Q)mCFP cell line, aggregate imaging, at 2 µM; inhibition of aggregation: stronger effect = higher value; nuclei count: measured here: cell count, toxicity
[3] = inhibitors of E-selectin induction by TNFa, primary screen, imaging, HUVEC, immunofluorescence, MLSMR starter and 10KST1 sets (AID 487;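 active means visually confirmed hit in the image check and inhibition above 20%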;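 on inhibition: signal is fraction of cell area covered by stained E-selectin grains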;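 on nuclei count: 100% = median nuclei count of all wells on the same plate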); conditions: HUVEC TNFalpha-induced E-selectin immunofluorescence imaging, at 2 µM; inhibition: stronger effect = higher value; nuclei count: measured here: cell number, toxicity
[4] = target: Voltage-gated potassium channel subunit beta-2 (Rattus norvegicus) (UniProt P62483); assay: KvBeta enzyme negative modulators, primary screen, biochemical, NADPH fluorescence (AID 622); conditions: recombinant KvBeta, 4-cyanobenzaldehyde reduction, at 10 µM, stronger effect = higher value;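 further: slope of raw intensity against log time taken from 70 to 1610 s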
Voltage-gated potassium channel subunit beta-2 (Rattus norvegicus), sequence (P62483 whole entry, looked up): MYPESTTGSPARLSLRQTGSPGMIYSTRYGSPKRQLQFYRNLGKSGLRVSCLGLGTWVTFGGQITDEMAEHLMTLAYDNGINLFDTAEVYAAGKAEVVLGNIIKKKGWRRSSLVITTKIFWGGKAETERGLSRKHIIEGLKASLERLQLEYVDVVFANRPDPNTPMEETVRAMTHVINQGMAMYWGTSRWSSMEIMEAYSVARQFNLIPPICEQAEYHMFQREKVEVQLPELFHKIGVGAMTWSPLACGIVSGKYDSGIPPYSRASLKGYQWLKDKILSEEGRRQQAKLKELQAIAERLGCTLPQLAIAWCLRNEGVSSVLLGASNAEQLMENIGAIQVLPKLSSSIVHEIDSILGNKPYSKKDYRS

[5] = target: Voltage-gated potassium channel subunit beta-2 (Rattus norvegicus) (UniProt P62483); assay: KvBeta positive modulators, primary screen, biochemical, NADPH fluorescence (AID 623;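 active means NADPH fluorescence slope more negative than the mean of all samples by about 3 SD, 99.7% confidence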;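 further: fluorescence intensity change per second fitted from 20 to 320 s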); conditions: Recombinant KvBeta, NADPH fluorescence decrease slope, 10 min; at 10 µM; stronger effect = lower value
[6] = target: Muscarinic acetylcholine receptor M4 (Homo sapiens) (UniProt P08173); assay: compounds altering M4/GIRK thallium flux, either direction, primary screen, M4 allosteric agonist project, cell-based, HEK293 M4/GIRK, BTC-AM (AID 625;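 active means fluorescence slope after compound addition differing from the mean of all tested samples at 99.7% confidence, mostly higher but some lower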;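 further: thallium influx through GIRK channels coupled to M4 in HEK293 cells with BTC-AM dye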); conditions: at 10 µM, actives lie on both sides
Muscarinic acetylcholine receptor M4 (Homo sapiens), sequence (P08173 whole entry, looked up): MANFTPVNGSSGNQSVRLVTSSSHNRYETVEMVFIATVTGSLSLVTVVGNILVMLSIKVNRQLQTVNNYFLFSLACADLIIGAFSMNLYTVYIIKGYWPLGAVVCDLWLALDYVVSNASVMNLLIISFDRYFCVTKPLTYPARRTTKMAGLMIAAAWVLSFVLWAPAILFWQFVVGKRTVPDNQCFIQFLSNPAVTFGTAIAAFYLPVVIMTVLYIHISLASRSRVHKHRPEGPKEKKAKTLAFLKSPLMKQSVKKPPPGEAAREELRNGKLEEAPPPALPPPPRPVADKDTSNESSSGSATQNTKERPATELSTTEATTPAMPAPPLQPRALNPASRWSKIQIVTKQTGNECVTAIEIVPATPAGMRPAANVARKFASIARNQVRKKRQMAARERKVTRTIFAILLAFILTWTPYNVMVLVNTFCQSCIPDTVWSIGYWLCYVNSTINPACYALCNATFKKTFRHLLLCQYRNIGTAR
Method in brief: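 assay system = HEK293 cells with M4 receptor and GIRK channels | medium = pH 7.3 thallium assay buffer | doses = 10 µM final, single point | timing = cells overnight at 37 °C, BTC-AM loading 1 h, reads 2 min total | signal = BTC-AM fluorescence, 1 Hz kinetic reads | read-out = post-addition slope, 15–24 s, of baseline-normalized fluorescence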

[7] = inhibitors of Sendai virus-induced IRF3 signaling, primary screen, TLR/RLR signaling modifier project, cell-based, Sendai virus stimulus, luciferase, 10K MLSCN set (AID 602276;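 active means inhibition at or above 50% at 10 µM; inactive means inhibition below 50%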;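 further: firefly luciferase from ISG56 promoter only with Renilla not read in this screen; 0% = Sendai virus plus DMSO and 100% = medium plus DMSO without virus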); conditions: HEK293 RL24 IRF3 luciferase reporter, at 10 µM, stronger effect = higher value
[8] = inhibitors of poly I:C-induced TLR3 signaling, primary screen, cell-based, poly I:C stimulus, luciferase, 10K MLSCN set (AID 602277;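 active means inhibition of the reporter signal at or above 50%; inactive means inhibition below 50%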); conditions: HEK293-TLR3 RL24 IRF3 luciferase reporter, at 10 µM, stronger effect = higher value

Row | SMILES | cell count [1] | inhibition [1] | inhibition of aggregation [2] | nuclei count [2] | inhibition [3] | nuclei count [3] | fluorescence slope [4] | NADPH fluorescence slope [5] | fluorescence slope [6] | inhibition [7] | inhibition [8]
1 | Nc1ncnc2nc(SCCN3CCCCC3)[nH]c12 | 189 | -0.7% (inactive) | 5% (inactive) | 90.8% | -0.1% (inactive) | 92.4% | -0.545 (inactive) | -3.4e-05 (inactive) | 0.00574 (inactive) | 17.8% (inactive) | 10.9% (inactive)
2 | c1ccc(-c2n[nH]c3ccccc23)cc1 | 708 | -3% (inactive) | 13.9% (inactive) | 116% | -13.1% (inactive) | 106% | -0.55 (inactive) | -5.6e-05 (inactive) | 0.00778 (inactive) | -14% (inactive) | -30% (inactive)
3 | O=C(Cn1nnc(-c2cccc(C(F)(F)F)c2)n1)NC(=O)NCc1ccco1 | 323 | 19.4% (inactive) | -17% (inactive) | 100% | 24.1% (inactive) | 101% | -0.44 (inactive) | -0.000353 (inactive) | 0.00673 (inactive) | -0.353% (inactive) | 5.76% (inactive)
4 | Cc1ccnc(NC(=O)Nc2ccc(F)cc2)c1 | 478 | 8.1% (inactive) | 9.2% (inactive) | 98.7% | -266% (inactive) | 126% | -0.567 (inactive) | -9.3e-06 (inactive) | 0.0057 (inactive) | -59.1% (inactive) | -110% (inactive)
5 | COc1cccc(CNc2cccc3cccnc23)c1O | 477 | 5% (inactive) | 19.2% (inactive) | 79.7% | -165% (inactive) | 122% | -0.564 (inactive) | -7.6e-05 (inactive) | 0.00309 (inactive) | 13% (inactive) | 8.77% (inactive)
6 | C=C(C)COc1ccc(-c2nc(N)ncc2Oc2ccccc2OCC)c(O)c1 | 291 | -11% (inactive) | -19.9% (inactive) | 111% | -17.8% (inactive) | 114% | -0.655 (inactive) | 4.1e-05 (inactive) | 0.00507 (inactive) | 17.7% (inactive) | -3.29% (inactive)
7 | Cn1c(=O)cc(SCC(=O)N2CCOCC2)c2ccc(Cl)cc21 | 442 | -3.9% (inactive) | -3.2% (inactive) | 89.4% | 52.1% (inactive) | 92.6% | -0.557 (inactive) | -5.8e-05 (inactive) | 0.00569 (inactive) | 15% (inactive) | 23.4% (inactive)
8 | CCOc1ccc(-n2c(C)nc3c(cnn3-c3ccc(Cl)cc3)c2=O)cc1 | 238 | -9% (inactive) | -23.6% (inactive) | 96.9% | 2.1% (inactive) | 109% | -0.58 (inactive) | -4.1e-06 (inactive) | 0.00771 (inactive) | -2.74% (inactive) | -8.54% (inactive)
9 | COc1ccccc1N1CCN(C(=O)c2ccc(CS(=O)(=O)c3ccccc3OC)o2)CC1 | 550 | -12.7% (inactive) | -6.3% (inactive) | 110% | -68.7% (inactive) | 113% | -0.478 (inactive) | 3.4e-05 (inactive) | 0.00677 (inactive) | 6.55% (inactive) | 15.7% (inactive)
10 | Cc1ccc(N2CC(C(=O)Nc3ccc4c(c3)OCO4)CC2=O)cc1 (stereo not drawn) | 556 | -19.5% (inactive) | 18.6% (inactive) | 110% | -43.5% (inactive) | 120% | -0.567 (inactive) | -4.3e-05 (inactive) | 0.00603 (inactive) | 14.2% (inactive) | 21.6% (inactive)
11 | O=C(CSc1nnc(Cn2nnc(-c3ccccc3)n2)n1-c1ccccc1)Nc1ccc(F)cc1 | 626 | -9.3% (inactive) | -10.3% (inactive) | 101% | -114% (inactive) | 111% | -0.573 (inactive) | -6e-05 (inactive) | 0.00351 (inactive) | 10.9% (inactive) | 14.9% (inactive)
12 | Cc1ccc(-c2nnc3ccc(SCC(=O)NCc4ccco4)nn23)cc1 | 421 | 0.7% (inactive) | 0.7% (inactive) | 117% | 17.1% (inactive) | 99.7% | -0.234 (inactive) | -7.9e-06 (inactive) | 0.00584 (inactive) | 4.93% (inactive) | 7.2% (inactive)
13 | COc1cccc(-n2nnc3c(=O)n(Cc4cccc(F)c4)cnc32)c1 | 421 | -1.7% (inactive) | -11.5% (inactive) | 127% | -3.7% (inactive) | 117% | -0.304 (inactive) | -7e-06 (inactive) | 0.00737 (inactive) | -8.19% (inactive) | -14% (inactive)
14 | O=C(CN1CCCN(S(=O)(=O)c2ccc(Br)cc2)CC1)Nc1ccc2cn[nH]c2c1 | 432 | -1.3% (inactive) | 11% (inactive) | 103% | -23.3% (inactive) | 134% | -0.517 (inactive) | -0.000173 (inactive) | 0.00424 (inactive) | -14.5% (inactive) | 2.45% (inactive)
15 | COc1ccccc1-c1ccc(Nc2cccc(C(C)=O)c2)nn1 | 319 | -11.3% (inactive) | -0.2% (inactive) | 74.7% | 0.3% (inactive) | 103% | -0.576 (inactive) | -6e-05 (inactive) | 0.00562 (inactive) | 12.1% (inactive) | -36.2% (inactive)
16 | O=C(C1CCC1)N1CCc2cc(S(=O)(=O)Nc3ccc4c(c3)OCO4)ccc21 | 606 | 10.1% (inactive) | 18.8% (inactive) | 92% | 3.5% (inactive) | 137% | -0.391 (inactive) | -6.2e-05 (inactive) | 0.0066 (inactive) | 7.48% (inactive) | 13.6% (inactive)
17 | CCOC(=O)CC1(CC(=O)OCC)NC(=O)c2c(C)sc(C(=O)OCC)c2N1 | 704 | -3.5% (inactive) | 16% (inactive) | 94.4% | 3.1% (inactive) | 112% | -0.402 (inactive) | -3.3e-06 (inactive) | 0.00375 (inactive) | 10.5% (inactive) | 17% (inactive)
18 | COC(=O)c1sc(NC(=O)c2ccoc2C)nc1C | 554 | -7.5% (inactive) | 8.8% (inactive) | 94.1% | 15.5% (inactive) | 98% | -0.557 (inactive) | 8.6e-06 (inactive) | 0.00464 (inactive) | -18.1% (inactive) | -76.5% (inactive)
19 | O=C(Nc1ccc(N2CCOCC2)cc1)c1cccc(S(=O)(=O)N2CCCC2)c1 | 401 | -0.5% (inactive) | 6.3% (inactive) | 106% | -31.6% (inactive) | 110% | -0.309 (inactive) | -3.6e-05 (inactive) | 0.00454 (inactive) | 12.2% (inactive) | 9.44% (inactive)
20 | Cc1cc(S(=O)(=O)n2cnc3ccccc32)c(C)cc1Cl | 449 | -11.9% (inactive) | 25.3% (inactive) | 78% | 8% (inactive) | 113% | -0.473 (inactive) | 1.7e-06 (inactive) | 0.00564 (inactive) | 1.42% (inactive) | 14.8% (inactive)
21 | Clc1cccc(-c2nn3c(Cn4cnc5ccccc54)nnc3s2)c1 | 581 | 4.7% (inactive) | -6.1% (inactive) | 113% | -92.1% (inactive) | 130% | -0.432 (inactive) | -0.000274 (inactive) | 0.00396 (inactive) | 18.7% (inactive) | 21.6% (inactive)
22 | Cc1nc(C)c(C(=O)Nc2ccc(C)c(F)c2)o1 | 600 | -4.5% (inactive) | 19.4% (inactive) | 97.5% | -2.7% (inactive) | 120% | -0.335 (inactive) | -5.2e-05 (inactive) | 0.00567 (inactive) | 4.25% (inactive) | -10.3% (inactive)
23 | CCn1c(C(=O)N2CCCC(C(=O)O)C2)cc2sccc21 (stereo not drawn) | 335 | 26.3% (active) | -57.1% (inactive) | 115% | -32.2% (inactive) | 115% | -0.485 (inactive) | 8.2e-05 (inactive) | 0.00595 (inactive) | -2.79% (inactive) | -4.5% (inactive)
24 | CCN1C(=O)OC2(CCCCC2)C1(C)O (stereo not drawn) | 429 | 0% (inactive) | -3.6% (inactive) | 114% | 9.3% (inactive) | 106% | -0.566 (inactive) | 2.7e-05 (inactive) | 0.00575 (inactive) | 4.15% (inactive) | 8.64% (inactive)
25 | CCN(CCCNC(=O)c1cn(CC)c2ccc(S(=O)(=O)N(C)C)cc2c1=O)c1cccc(C)c1 | 587 | -12.9% (inactive) | 23.2% (inactive) | 106% | -62.7% (inactive) | 116% | -0.475 (inactive) | 8.6e-05 (inactive) | 0.00589 (inactive) | 5.55% (inactive) | 3.96% (inactive)
26 | CCC(=O)Nc1ccc(F)c(Cl)c1 | 292 | 1.5% (inactive) | 7.9% (inactive) | 108% | -76% (inactive) | 124% | -0.538 (inactive) | 9.9e-07 (inactive) | 0.0059 (inactive) | 21.2% (inactive) | 13.9% (inactive)
27 | CCOc1ccccc1Nc1nc2ccccc2[nH]1 | 327 | 1.2% (inactive) | 5.9% (inactive) | 111% | 2.9% (inactive) | 109% | -0.524 (inactive) | -0.000156 (active) | 0.00599 (inactive) | -18.9% (inactive) | -39.8% (inactive)
28 | C=CCSc1nnc(-c2ccccc2NC(C)=O)c(=O)[nH]1 | 765 | -33.6% (inactive) | 8% (inactive) | 102% | -60.3% (inactive) | 107% | -0.468 (inactive) | -0.000277 (inactive) | 0.00542 (inactive) | -0.29% (inactive) | 9.66% (inactive)
